Two compounds from ChEMBL document CHEMBL4359929, “Piperidine and piperazine inhibitors of fatty acid amide hydrolase targeting excitotoxic pathology” (Bioorg Med Chem, 2019) can be followed below.

A short description of data set [1]: Stability in human gastric fluid assessed as half life. It counts as ADME, tissue-based, Gastric juice. A digest of the protocol: (§1)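 Stability assessed as half-life in human, rat and mouse plasma and gastric fluid, and in human, rat and mouse liver microsomal preparations.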
Data set [2] in a line: Stability in rat gastric fluid assessed as half life. The class given is ADME, tissue-based, Gastric juice. The method, boiled down: as §1
The species entered for data set [3] is Homo sapiens. Kind of data set: Selectivity ratio of IC50 for human full length ABHD6 expressed in Escherichia coli cells to IC50 for human recombinant MBP-tagged FAAH expressed in Escherichia coli cells by fluorescence based assay.
Data set [4] deals with T1, Monoacylglycerol lipase ABHD6 (Rattus norvegicus) (UniProt Q5XI64).
T1 sequence (whole entry): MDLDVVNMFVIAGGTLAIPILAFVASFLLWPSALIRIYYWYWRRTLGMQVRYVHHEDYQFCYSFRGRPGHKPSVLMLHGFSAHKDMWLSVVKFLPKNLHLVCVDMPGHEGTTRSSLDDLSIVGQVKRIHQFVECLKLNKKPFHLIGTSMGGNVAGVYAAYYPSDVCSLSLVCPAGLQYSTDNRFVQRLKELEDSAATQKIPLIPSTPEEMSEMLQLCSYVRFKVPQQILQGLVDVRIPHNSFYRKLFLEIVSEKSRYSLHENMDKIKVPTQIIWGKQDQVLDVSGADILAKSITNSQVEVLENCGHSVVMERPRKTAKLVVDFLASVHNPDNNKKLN
Put plainly: Inhibition of ABHD6 in rat brain membrane at 1 to 10 uM incubated for 30 mins followed by incubation with FP-Rh probe for 45 mins by ABPP assay. The class given is cell membranes. A digest of the protocol:
(§2)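 Gel-based competitive ABPP on rat brain membrane homogenates (10 mg/mL protein). Compound at 1 and 10 μM or DMSO for 30 min at room temperature, then 10 μM rhodamine-tagged fluorophosphonate probe for 45 min at room temperature. FAAH was run with a reference FAAH inhibitor at 10 μM as positive control. Serine hydrolase labelling read by in-gel fluorescence.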

A short description of data set [5]: Selectivity ratio of IC50 for human recombinant His-tagged MGL expressed in Escherichia coli BL21 DE3 cells to IC50 for rat recombinant His/GST-tagged FAAH expressed in Escherichia coli cells by fluorescence based assay.
Data set [6] is described as follows: Stability in mouse liver microsomes assessed as half life. The class given is ADME, Microsome. A digest of the protocol: as §1
On the technique in general: Microsomes from liver hold many membrane-bound enzymes, among them those of drug oxidation.

For data set [7], the species on record is Homo sapiens. Put plainly: Selectivity ratio of IC50 for human recombinant His-tagged MGL expressed in Escherichia coli BL21 DE3 cells to IC50 for human recombinant MBP-tagged FAAH expressed in Escherichia coli cells by fluorescence based assay.
Data set [8] concerns the target T2, Monoglyceride lipase (Rattus norvegicus) (UniProt Q8R431).
T2 sequence (whole entry): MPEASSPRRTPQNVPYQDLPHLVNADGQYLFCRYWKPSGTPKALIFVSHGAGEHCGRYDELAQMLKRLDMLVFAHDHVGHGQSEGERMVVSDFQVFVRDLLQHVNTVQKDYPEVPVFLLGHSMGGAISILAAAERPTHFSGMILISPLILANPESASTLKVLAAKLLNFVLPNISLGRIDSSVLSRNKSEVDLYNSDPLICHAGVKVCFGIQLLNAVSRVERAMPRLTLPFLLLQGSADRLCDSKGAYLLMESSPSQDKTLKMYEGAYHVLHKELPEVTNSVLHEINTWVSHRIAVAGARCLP
Kind of data set: Inhibition of MGL in rat brain membrane at 1 to 10 uM incubated for 30 mins followed by incubation with FP-Rh probe for 45 mins by ABPP assay. It counts as cell membranes. The method, boiled down: as §2

The target of data set [9] is Cannabinoid receptor 1 (Rattus norvegicus) (UniProt P20272). Kind of data set: Displacement of [3H]CP55940 from CB1 receptor in rat brain by competition-equilibrium binding analysis.
Target sequence in this assay (P20272 whole entry, looked up): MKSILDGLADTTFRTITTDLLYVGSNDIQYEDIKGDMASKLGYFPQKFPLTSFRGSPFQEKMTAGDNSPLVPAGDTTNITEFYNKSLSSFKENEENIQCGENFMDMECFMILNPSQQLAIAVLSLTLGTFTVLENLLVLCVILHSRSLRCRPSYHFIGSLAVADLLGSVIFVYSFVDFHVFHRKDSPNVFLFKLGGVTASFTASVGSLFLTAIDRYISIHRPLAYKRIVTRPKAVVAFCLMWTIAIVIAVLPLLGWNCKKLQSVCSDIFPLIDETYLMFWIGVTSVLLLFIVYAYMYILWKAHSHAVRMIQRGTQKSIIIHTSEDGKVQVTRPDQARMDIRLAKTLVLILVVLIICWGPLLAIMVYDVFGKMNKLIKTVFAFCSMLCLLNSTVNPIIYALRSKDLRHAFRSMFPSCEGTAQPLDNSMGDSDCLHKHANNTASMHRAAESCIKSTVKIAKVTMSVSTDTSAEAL
Another data set relates to Hippocampus. Kind of data set: Neuroprotective activity against Sprague-Dawley rat hippocampus assessed as decrease in KA-induced excitotoxicity by measuring increase in syn IIb level at 3 to 30 uM preincubated for 1 hr followed by KA stimulation for 2 hrs in continued presence of compound followed by KA wash out and then further incubation with compound for 24 hrs by immunoblot analysis. The class given is functional, tissue-based. A digest of the protocol:
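Sprague-Dawley rat hippocampal slices (400 μm, postnatal day 12) cultured 18–20 days at 37 °C, 5% CO2. Pretreated 60 min with 3–30 μM compound or 0.1% DMSO, then 60 μM kainic acid for 2 h with compound. Three washouts, then 24 h recovery with 30 μM compound. Harvested in groups of 7–9; GluR1, synaptophysin and synapsin IIb by immunoblot with optical density. Unpaired t-tests.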
A general note: Immunoblotting shows a protein as a band on a membrane.

Data set [10] deals with Cannabinoid receptor 1 (Rattus norvegicus) (UniProt P20272). Put plainly: Displacement of [3H]CP55940 from CB1 receptor in rat brain by competition-equilibrium binding analysis. It counts as tissue-based. The method, boiled down: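 Rat brain membranes as CB1 source; competition-equilibrium binding against [3H]CP-55,940.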
Target sequence in this assay (P20272 whole entry): as the sequence (P20272 whole entry, looked up) above
A further data set concerns the target T3, Monoglyceride lipase (Homo sapiens, UniProt Q99685).
T3 sequence (Q99685 whole entry): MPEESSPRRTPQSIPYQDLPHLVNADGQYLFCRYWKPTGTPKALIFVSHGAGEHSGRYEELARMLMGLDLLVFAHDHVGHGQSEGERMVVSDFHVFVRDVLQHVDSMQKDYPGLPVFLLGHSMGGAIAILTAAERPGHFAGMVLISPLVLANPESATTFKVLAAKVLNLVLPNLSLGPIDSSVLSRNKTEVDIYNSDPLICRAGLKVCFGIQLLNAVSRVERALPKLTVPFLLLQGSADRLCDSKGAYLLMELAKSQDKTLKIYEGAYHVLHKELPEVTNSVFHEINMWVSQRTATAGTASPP
Put plainly: Inhibition of human recombinant His-tagged MGL expressed in Escherichia coli BL21 DE3 cells using AHMMCE as substrate preincubated with enzyme for 15 mins followed by substrate addition and measured after every 15 mins for 3 hrs by fluorescence based assay. A digest of the protocol:
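Fluorescent enzyme assay in throughput format. Human recombinant FAAH or purified rat FAAH used arachidonoyl 7-amino-4-methylcoumarin amide as substrate; human recombinant MGL was run by a similar fluorometric procedure.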

For data set [11], the target named is T4, Fatty-acid amide hydrolase 1 (Rattus norvegicus) (UniProt P97612).
T4 sequence (whole entry): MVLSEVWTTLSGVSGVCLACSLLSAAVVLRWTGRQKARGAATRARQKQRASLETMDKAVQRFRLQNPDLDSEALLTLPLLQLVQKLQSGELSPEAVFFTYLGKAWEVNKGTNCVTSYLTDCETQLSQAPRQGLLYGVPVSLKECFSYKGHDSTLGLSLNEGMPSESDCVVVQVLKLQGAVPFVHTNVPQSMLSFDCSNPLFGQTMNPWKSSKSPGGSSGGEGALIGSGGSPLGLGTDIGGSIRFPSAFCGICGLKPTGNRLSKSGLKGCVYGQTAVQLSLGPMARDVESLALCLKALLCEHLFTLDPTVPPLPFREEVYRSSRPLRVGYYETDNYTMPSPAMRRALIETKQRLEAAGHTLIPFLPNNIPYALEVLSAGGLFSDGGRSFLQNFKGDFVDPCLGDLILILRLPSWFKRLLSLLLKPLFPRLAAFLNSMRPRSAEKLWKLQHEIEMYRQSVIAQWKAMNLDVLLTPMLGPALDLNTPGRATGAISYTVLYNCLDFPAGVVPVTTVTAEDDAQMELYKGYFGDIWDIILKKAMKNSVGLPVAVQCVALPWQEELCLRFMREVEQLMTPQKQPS
Put plainly: Inhibition of FAAH in rat brain membrane at 1 to 10 uM incubated for 30 mins followed by incubation with FP-Rh probe for 45 mins by ABPP assay. It counts as cell membranes. The method, boiled down:
as §2

Data set [12] is described as follows: Stability in human plasma assessed as half life. It counts as ADME, cell-free. A digest of the protocol: as §1

Activity calls are given as the source filed them.

With `O=C(Oc1cccc(N2CCS(=O)(=O)CC2)c1)N1CCC(c2ccc(N3CCC3)cc2)CC1`, the half-life (in general, the time needed for the level to fall by half in the phase considered) in data set [1] is > 1 h; in data set [2], > 1 h; in data set [6] it was 0.25 to 0.417 h; in data set [12], > 1 h. The Ratio IC50 (in the data set filed under Homo sapiens [3]; in data set [5]; in the data set listed under Homo sapiens [7]) was > 1000 throughout. Further, the inhibition result in data set [4] and in [8] was “inactive” in each case. Moreover, the outcome in data set [9] and in [10] was inactive. Also, the inhibition (usually the share of the control response that was lost under treatment) in the data set on Hippocampus is “Active”. Besides, on Monoglyceride lipase, the IC50 (commonly the concentration that inhibits the measured activity by half) is > 1000 nM. In addition, the inhibition in data set [11] came out at 100%.

In the case of `C[C@@H]1CN(c2ccc(F)cc2)CCN1C(=O)Oc1cccc(N2CCS(=O)(=O)CC2)c1`, the half-life was > 1 h in [1], > 1 h in data set [2], 0.25 to 0.417 h in data set [6] and > 1 h in [12]. The Ratio IC50 (in the data set filed under Homo sapiens [3]; in [5]; in the data set filed under Homo sapiens [7]) was > 1000 each time. In addition, the inhibition entry in data set [4] and in data set [8] was “inactive” each time. Also, the result in [9] and in data set [10] was inactive. The inhibition result with Hippocampus was “Active”. The IC50 at Monoglyceride lipase was > 1000 nM. This compound returned an inhibition in data set [11] of 100%.
